From ChEMBL document CHEMBL3351942, “Rexinoids isolated from Sophora tonkinensis with a gene expression profile distinct from the synthetic rexinoid bexarotene” (J Nat Prod, 2014)
The source made the active and inactive calls. The calls are words filed in the database; no cut-off is given here.

Legend:
[1] = Activation of LXR in mouse C2C12 cells assessed as induction of SREBP1 mRNA expression at 10 uM after 24 hrs by quantitative RT-PCR analysis; assay type: cell-based
[2] = system: C2C12; assay: Induction of HMOX-1 mRNA level in mouse C2C12 cells at 10 uM after 24 hrs by quantitative RT-PCR analysis; assay type: functional, cell-based
Procedure, shortened: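 C2C12 myoblasts were differentiated in 2% horse serum, with medium changed every other day for 5 days. The myotubes were then exposed to compound at 10 μM for 24 h. mRNA was measured by SYBR green qRT-PCR from 0.5 μg total RNA, normalized to β-actin (ΔΔCt), and expressed as fold of vehicle. Four determinants, representative of two experiments.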

[3] = target: T1, Peroxisome proliferator-activated receptor alpha (Homo sapiens) (UniProt Q07869); assay: Activation of PPARalpha (unknown origin) by receptor-CBP cofactor complex formation assay
T1 sequence (whole entry): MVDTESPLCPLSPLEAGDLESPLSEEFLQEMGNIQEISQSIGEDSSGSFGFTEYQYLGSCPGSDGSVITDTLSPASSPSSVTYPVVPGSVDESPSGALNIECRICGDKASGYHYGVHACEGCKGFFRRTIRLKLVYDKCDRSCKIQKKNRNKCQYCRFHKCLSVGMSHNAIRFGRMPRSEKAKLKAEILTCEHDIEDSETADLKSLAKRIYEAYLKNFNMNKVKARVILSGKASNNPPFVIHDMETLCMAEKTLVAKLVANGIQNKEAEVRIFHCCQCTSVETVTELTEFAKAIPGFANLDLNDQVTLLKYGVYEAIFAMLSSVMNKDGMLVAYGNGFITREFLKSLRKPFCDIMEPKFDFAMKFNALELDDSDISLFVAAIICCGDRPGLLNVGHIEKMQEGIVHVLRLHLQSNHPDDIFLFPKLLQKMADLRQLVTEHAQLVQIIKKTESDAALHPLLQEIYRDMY
Procedure, shortened: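 Cell-free cofactor recruitment ELISA: ligand-dependent binding of PPAR isotypes to CBP, detected by HRP-conjugated anti-PPAR antibody at OD450. Full agonists GW7647 (α), GW1929 (γ), GW501516 (δ) define 100%, vehicle 0%; efficacy as maximum B/Bmax% and potency as EC50.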

[4] = Activation of LXR in mouse C2C12 cells assessed as induction of ABCA1 mRNA expression at 10 uM after 24 hrs by quantitative RT-PCR analysis; assay type: cell-based
Procedure, shortened: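 C2C12 myoblasts grown in DMEM/10% FBS, differentiated at confluence in 2% horse serum, medium changed every other day for 5 days; myotubes treated 24 h with or without T0901317 (1 μM). Total RNA, DNase-treated, oligo(dT) RT from 0.5 μg, SYBR green qPCR; normalized to β-actin (delta-delta Ct), fold over vehicle; mean ± SD of four determinants, one of two experiments.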

In the case of `CC(C)=CCc1cc([C@@H]2CC(=O)c3ccc(O)c(CC=C(C)C)c3O2)cc2c1OC(C(C)(C)O)C2` (some centres undefined), the Activity [1] is reported as “Active”, the Activity [2] is reported as “Active” and the Activity [3] is reported as “inactive”. For the same compound, the Activity [4] was “Active”.
